Results reported in ChEMBL document CHEMBL1147378, “Further lupane lactones from Kokoona ochracea” (1993).
≈ marks a conversion by molar mass, not a printed value.

Columns and labels:
[1] = Cytotoxicity against human multidrug-resistant KBV1 cells in absence of vinblastine after 72 hrs; format: functional; settings: KB-V1, 72 h, read-out: ED50 (the source's name)
Summary of the method: (§1)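 Cells in media with penicillin, streptomycin, fungizone and NaHCO3, pH 7.1–7.2. Compounds dissolved in DMSO (0.5% v/v final) and tested in triplicate at four concentrations (0.16–20 μg/ml). Incubation 72 h at 37° under 5% CO2. Cells fixed in cold 50% TCA and stained with sulforhodamine B. Bound dye solubilized in 10 mM Tris base, OD read at 515 nm. ED50 taken from averaged % of DMSO-only controls.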

[2] = Cytotoxicity against human multidrug-resistant KBV1 cells in presence of vinblastine after 72 hrs; format: functional; settings: KB-V1, 72 h, read-out: ED50 (the source's name)
A-431 = assay: Cytotoxicity against human A431 cells after 72 hrs; format: functional; settings: A-431, 72 h, read-out: ED50 (the source's name); summary of the method: as §1
ZR-75-1 = assay: Cytotoxicity against human ZR-75-1 cells after 72 hrs; format: functional; settings: ZR-75-1, 72 h, read-out: ED50 (the source's name); summary of the method: as §1
P388 = assay: Cytotoxicity against mouse P388 cells after 48 hrs; format: functional; settings: P388, 48 h, read-out: ED50 (the source's name)
Summary of the method: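 Murine P-388 cells grown in medium without fungizone. Treated in triplicate at four concentrations (0.16–20 μg/ml), DMSO 0.5% v/v final. Incubation 48 h at 37° under 5% CO2. Fixed with 20% TCA, stained with sulforhodamine B, Tris-solubilized OD read at 515 nm. ED50 derived from averaged % of DMSO-only controls.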

HT-1080 = assay: Cytotoxicity against human HT1080 cells after 48 hrs; format: functional; settings: HT-1080, 48 h, read-out: ED50 (the source's name)
Summary of the method: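 HT-1080 cells exposed in triplicate to four concentrations (0.16–20 μg/ml) of compound from DMSO stock (0.5% v/v final). Incubation 48 h at 37° under 5% CO2. Read-out by cold 50% TCA fixation, sulforhodamine B staining and Tris-solubilized OD at 515 nm. ED50 derived from averaged % of DMSO-only controls.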

SK-MEL-2 = assay: Cytotoxicity against human SK-MEL-2 cells after 72 hrs; format: functional; settings: SK-MEL-2, 72 h, read-out: ED50 (the source's name)
Summary of the method: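 MEL-2 cells kept in a closed container. Treated in triplicate at four concentrations (0.16–20 μg/ml), DMSO 0.5% v/v final. Incubation 72 h at 37° without CO2. Cells fixed with cold 50% TCA, stained with sulforhodamine B, dye solubilized in 10 mM Tris, OD 515 nm. ED50 derived from averaged % of DMSO-only controls.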

[3] = Cytotoxicity against human BC1 cells after 72 hrs; format: functional; settings: BC1, 72 h, read-out: ED50 (the source's name); summary of the method: as §1
Col2 = assay: Cytotoxicity against human Col2 cells after 72 hrs; format: functional; settings: Col2, 72 h, read-out: ED50 (the source's name); summary of the method: as §1
[4] = Cytotoxicity against human U373 cells after 96 hrs; format: functional, U-373MG ATCC; settings: U373 MG, read-out: ED50 (the source's name)
Summary of the method: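 U373 cells grown in medium without fungizone. Treated in triplicate with four concentrations (0.16–20 μg/ml), DMSO 0.5% v/v final. Incubation 96 h at 37° under 5% CO2. Sulforhodamine B protein stain after cold 50% TCA fixation, OD 515 nm. ED50 derived from averaged % of DMSO-only controls.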

LNCaP = assay: Cytotoxicity against human LNCAP cells after 72 hrs; format: functional; settings: read-out: ED50 (the source's name); summary of the method: as §1
KB = assay: Cytotoxicity against human KB cells after 72 hrs; format: functional; settings: read-out: ED50 (the source's name); summary of the method: as §1
Lu1 = assay: Cytotoxicity against human Lu1 cells after 72 hrs; format: functional; settings: Lu1, 72 h, read-out: ED50 (the source's name); summary of the method: as §1

CC1(C)C(=O)CC[C@]2(C)[C@H]3CC[C@H]4[C@@H]5[C@H]6[C@@H](C[C@]5(C)CC[C@@]4(C)[C@]3(C)CC[C@@H]12)OC(=O)[C@@]6(O)CO [OCHRACEOLIDE D]
EC50 [1]: > 20 µg/mL | EC50 [2]: > 20 µg/mL | EC50 (A-431): 9.5 µg/mL (≈ 19.5 µM) | EC50 (ZR-75-1): > 20 µg/mL | EC50 (P388): > 5 µg/mL | EC50 (HT-1080): 14.7 µg/mL (≈ 30.2 µM) | EC50 (SK-MEL-2): > 20 µg/mL | EC50 [3]: > 20 µg/mL | EC50 (Col2): > 20 µg/mL | EC50 [4]: 3.9 µg/mL (≈ 8.01 µM) | EC50 (LNCaP): 15.5 µg/mL (≈ 31.8 µM) | EC50 (KB): > 20 µg/mL | EC50 (Lu1): > 20 µg/mL

C=C1C(=O)O[C@@H]2C[C@]3(CO)CC[C@]4(C)[C@@H](CC[C@@H]5[C@@]6(C)CCC(=O)C(C)(C)[C@@H]6CC[C@]54C)[C@@H]3[C@H]12 [OCHRACEOLIDE E]
EC50 [1]: > 20 µg/mL | EC50 [2]: > 20 µg/mL | EC50 (A-431): > 20 µg/mL | EC50 (ZR-75-1): 18.8 µg/mL (≈ 40.1 µM) | EC50 (P388): > 5 µg/mL | EC50 (HT-1080): 12.2 µg/mL (≈ 26 µM) | EC50 (SK-MEL-2): 11.9 µg/mL (≈ 25.4 µM) | EC50 [3]: > 20 µg/mL | EC50 (Col2): > 20 µg/mL | EC50 [4]: 8.6 µg/mL (≈ 18.3 µM) | EC50 (LNCaP): > 20 µg/mL | EC50 (KB): > 20 µg/mL | EC50 (Lu1): > 20 µg/mL

CC(=O)OC[C@]1(O)C(=O)O[C@@H]2C[C@]3(C)CC[C@]4(C)[C@@H](CC[C@@H]5[C@@]6(C)CCC(=O)C(C)(C)[C@@H]6CC[C@]54C)[C@@H]3[C@@H]21
EC50 [1]: 14.6 µg/mL (≈ 27.6 µM) | EC50 [2]: 11.7 µg/mL | EC50 (A-431): > 20 µg/mL | EC50 (ZR-75-1): > 20 µg/mL | EC50 (P388): 4.6 µg/mL (≈ 8.7 µM) | EC50 (HT-1080): > 20 µg/mL | EC50 (SK-MEL-2): 20 µg/mL (≈ 37.8 µM) | EC50 [3]: > 20 µg/mL | EC50 (Col2): > 20 µg/mL | EC50 [4]: > 20 µg/mL | EC50 (LNCaP): > 20 µg/mL | EC50 (KB): 16.7 µg/mL (≈ 31.6 µM) | EC50 (Lu1): > 20 µg/mL

CC(=O)OC[C@]1(OC(C)=O)C(=O)O[C@@H]2C[C@]3(C)CC[C@]4(C)[C@@H](CC[C@@H]5[C@@]6(C)CCC(=O)C(C)(C)[C@@H]6CC[C@]54C)[C@@H]3[C@@H]21
EC50 [1]: 18.3 µg/mL (≈ 32.1 µM) | EC50 [2]: 6.7 µg/mL | EC50 (A-431): > 20 µg/mL | EC50 (ZR-75-1): 11.5 µg/mL (≈ 20.1 µM) | EC50 (P388): 4.8 µg/mL (≈ 8.41 µM) | EC50 (HT-1080): > 20 µg/mL | EC50 (SK-MEL-2): 6.2 µg/mL (≈ 10.9 µM) | EC50 [3]: > 20 µg/mL | EC50 (Col2): > 20 µg/mL | EC50 [4]: > 20 µg/mL | EC50 (LNCaP): > 20 µg/mL | EC50 (KB): 16.8 µg/mL (≈ 29.4 µM) | EC50 (Lu1): > 20 µg/mL
